Measurements as given in ChEMBL document CHEMBL1938381, “Design, synthesis, and structure-activity relationship studies of conformationally restricted mutilin 14-carbamates” (2012).
≈ marks a conversion by molar mass, not a printed value.

Experiments:
Assay type in all cases: functional
Staphylococcus aureus [1] = assay: Antibacterial activity against methicillin-susceptible Staphylococcus aureus by agar microdilution method
Procedure, shortened: (§1)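 MIC by agar microdilution following NCCLS standard M7-A6 (2003), tested against clinical isolates: MRSA n = 6, MRSE n = 5, MSSA n = 5, MSSE n = 5; values given as a single MIC or a range across isolates.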

Staphylococcus aureus [2] = assay: Antibacterial activity against methicillin-resistant Staphylococcus aureus by agar microdilution method; procedure, shortened: as §1
[3] = system: Staphylococcus epidermidis; assay: Antibacterial activity against methicillin-susceptible Staphylococcus epidermidis by agar microdilution method; procedure, shortened: as §1
[4] = system: Staphylococcus epidermidis; assay: Antibacterial activity against methicillin-resistant Staphylococcus epidermidis by agar microdilution method; procedure, shortened: as §1
Streptococcus pneumoniae [5] = assay: Antibacterial activity against Streptococcus pneumoniae by agar microdilution method
Procedure, shortened: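 MIC read by agar microdilution following NCCLS standard M7-A6 (2003), against a panel of 3 Streptococcus pneumoniae clinical isolates. Values in µg/mL, given as a range where the isolates differed.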

Staphylococcus aureus [6] = assay: Ratio of Linezolid MIC to compound MIC for methicillin-susceptible Staphylococcus aureus
[7] = system: Staphylococcus epidermidis; assay: Ratio of Linezolid MIC to compound MIC for methicillin-susceptible Staphylococcus epidermidis
Streptococcus pneumoniae [8] = assay: Ratio of Linezolid MIC to compound MIC for Streptococcus pneumoniae

Row | Structure (SMILES) | MIC (Staphylococcus aureus [1]) [µg/mL] | MIC (Staphylococcus aureus [2]) [µg/mL] | MIC [3] [µg/mL] | MIC [4] [µg/mL] | MIC (Streptococcus pneumoniae [5]) [µg/mL] | Ratio (Staphylococcus aureus [6]) | Ratio [7] | Ratio (Streptococcus pneumoniae [8])
1 | C=C[C@]1(C)C[C@@H](OC(=O)N2Cc3ccc(NC(=O)[C@@H]4CCCN4)cc3C2=O)[C@]2(C)[C@H](C)CC[C@]3(CCC(=O)[C@H]32)[C@@H](C)[C@@H]1O.Cl | 0.25 | 0.25 | 0.25 | 0.25 | 0.5 | 4 | 4 | 4
2 | C=C[C@]1(C)C[C@@H](OC(=O)N2Cc3ccc(F)cc3C2=O)[C@]2(C)[C@H](C)CC[C@]3(CCC(=O)[C@H]32)[C@@H](C)[C@@H]1O | 0.125 (≈ 0.251 µM) | 0.125 (≈ 0.251 µM) | 0.125 (≈ 0.251 µM) | 0.125 (≈ 0.251 µM) | 0.125 (≈ 0.251 µM) | 4 | 4 | 4
3 | C=C[C@]1(C)C[C@@H](OC(=O)N2Cc3cc(N4CCN(C)CC4)ccc3C2=O)[C@]2(C)[C@H](C)CC[C@]3(CCC(=O)[C@H]32)[C@@H](C)[C@@H]1O | 0.125 (≈ 0.216 µM) | 0.125 (≈ 0.216 µM) | 0.125 (≈ 0.216 µM) | 0.125 (≈ 0.216 µM) | 0.25 (≈ 0.433 µM) | 4 | 4 | 4
4 | C=C[C@]1(C)C[C@@H](OC(=O)N2Cc3cc(N)ccc3C2=O)[C@]2(C)[C@H](C)CC[C@]3(CCC(=O)[C@H]32)[C@@H](C)[C@@H]1O | 0.125 (≈ 0.253 µM) | 0.125 (≈ 0.253 µM) | 0.125 (≈ 0.253 µM) | 0.125 (≈ 0.253 µM) | 0.125 (≈ 0.253 µM) | 4 | 4 | 4
5 | C=C[C@]1(C)C[C@@H](OC(=O)N2CCc3cc(OC)c([N+](=O)[O-])cc3C2=O)[C@]2(C)[C@H](C)CC[C@]3(CCC(=O)[C@H]32)[C@@H](C)[C@@H]1O | 0.125 (≈ 0.22 µM) | 0.25 (≈ 0.44 µM) | 0.25 (≈ 0.44 µM) | 0.25 (≈ 0.44 µM) | 0.25 (≈ 0.44 µM) | 4 | 4 | 4
